TDP2 inh = human TDP2 enzyme inhibitors, primary screen, biochemical, epi absorbance, recombinant enzyme. Tyrosyl-DNA phosphodiesterase 2 (Homo sapiens), O95551. T5PNP hydrolysis, p-nitrophenol absorbance 415 nm. inhibition, % at 12.8 µM. 0.34% of 370,000 active;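 active means inhibition above the mean of all tested compounds plus 3 SD, set per campaign, cut at about 25% in these data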;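 further: 0% = DMSO with enzyme and 100% = buffer with substrate but no TDP2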
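Test system: Human TDP2 enzyme | Reagent: 5 mM T5PNP | Compound dosing: 12.8 µM single point, 1% DMSO | Incubation: Enzyme reaction with compound for 2 h at 37 °C | Technique: p-Nitrophenol epi absorbance | Read-out: % inhibition relative to enzyme-containing and enzyme-free wells | Benchmarks: High control without enzyme, low control DMSO plus TDP2 | Replicates: Singlicate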
TCR-CD3 inh = inhibitors of human TCR-CD3 interaction, primary screen, biochemical, fluorescence, TAMRA-labeled TCR probe; T-cell receptor (TCR); inhibition, % at 9.4 µM; 0.37% of 360,000 active; AID 651800, 2012; in the data active means inhibition above about 19%;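 further: recombinant mutant TCR 2C K166C tagged with TAMRA read by polarization; 0% = receptor in buffer alone and 100% = receptor with positive control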
ABHD4 inh = ABHD4 inhibitors, primary screen, biochemical, fluorescence polarization, mouse; 0.54% of 370,000 active; purified mABHD4, FP-Rh probe fluorescence polarization; inhibition, % at 8.92 µM;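 active means inhibition exceeding the mean over every tested compound plus 3 SD, cut at about 30% in these data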;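 further: 0% = plate median of compound wells and 100% = S159A mutant with DMSO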
Target sequence (Q8VD66 whole entry, looked up): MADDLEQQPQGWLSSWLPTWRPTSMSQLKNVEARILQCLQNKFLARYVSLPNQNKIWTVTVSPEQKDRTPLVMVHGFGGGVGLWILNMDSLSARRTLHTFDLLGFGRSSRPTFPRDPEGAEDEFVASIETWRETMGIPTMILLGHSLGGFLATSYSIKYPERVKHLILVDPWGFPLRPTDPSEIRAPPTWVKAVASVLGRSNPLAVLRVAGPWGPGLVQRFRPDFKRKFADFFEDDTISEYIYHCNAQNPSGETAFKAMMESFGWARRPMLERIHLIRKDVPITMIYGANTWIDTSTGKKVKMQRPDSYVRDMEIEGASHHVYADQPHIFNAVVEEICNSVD
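Assay system: Wild-type mouse ABHD4 protein | Medium: HEPES pH 7.0 buffer, 150 mM NaCl, 0.01% Pluronic F-127 | Incubation: Enzyme–compound pre-incubation 45 min, then probe 60 min, both 25 °C | Technique: Fluorescence polarization with parallel and perpendicular emission, 525/598 nm | Evaluation: % inhibition of FP-Rh probe binding versus controls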
LEDGF integ inh = blockers of LEDGF/p75-dependent integrase strand transfer – biochemical, TR-FRET, high throughput, primary screen | 0.64% of 370,000 active | inhibition, % at 3.7 µM | HIV-1 integrase (with human LEDGF/p75) | AID 743269, 2014 | TR-FRET IN-LEDGF/p75 DNA integration, Eu/Cy5;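 active means inhibition above the screen-wide mean plus 3 SD, cut at about 13% in these data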;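 further: signal is the Cy5 over europium emission ratio at 671 and 618 nm; 0% = plate median of compound wells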
HTRA1 inh = HTRA1 serine protease inhibitors, primary screen, biochemical, fluorescence polarization, HTS | AID 504803, 2011 | 0.5% of 340,000 active | recombinant HTRA1, FP-rhodamine activity-based probe | Q92743 | inhibition, % at 5.96 µM; in the data active means inhibition above about 36%;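 further: 0% = enzyme with DMSO and 100% = wells lacking enzyme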
SIAE inh = human SIAE inhibitors, primary screen, biochemical, fluorescence polarization, FP-Rh probe, 1536-well HTS; Sialate O-acetylesterase (Homo sapiens), Q9HAT2; inhibition, % at 9.66 µM; SIAE FP-Rh probe binding; AID 1053197, 2014; 0.69% of 370,000 active;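 active means inhibition above a cutoff: mean of compounds within the control limits plus 3 SD of those, cut at about 17% in these data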;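 further: 0% = plate median of compound wells and 100% = probe without SIAE protein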
TDP2 inh conf = human TDP2 enzyme inhibitors, retest, confirmation, biochemical, epi absorbance, recombinant enzyme. shares compounds with TDP2 inh. absorbance read-out. inhibition, % at 12.8 µM. 22% of 1,100 active. AID 743263, 2014; in the data active means inhibition above about 25%;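 further: 0% = vehicle with enzyme and 100% = no enzyme buffer only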
IN multimer act = HIV-1 IN multimer formation enhancers, counter-screen for LEDGF/p75 integration inhibitor project, biochemical, TR-FRET. shares compounds with LEDGF integ inh. TR-FRET HIV-1 integrase multimerization. activation, % at 7.7 µM. 17% of 2,000 active. AID 1053131, 2014; in the data active means activation above about 8.9%
TRFRET interf = TR-FRET optical interference artefacts, confirmation, artefact control for LEDGF/p75-dependent integration inhibitor project, biochemical, HIV-1 IN multimerization. shares compounds with LEDGF integ inh. TR-FRET optical interference counterscreen. inhibition, % at 7.7 µM. 2,000 tested, under 10 active. AID 1053135, 2014;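 active means inhibition above the mean over all tested compounds plus 3 SD, which no compound reached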;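 further: 0% = integrase with antibodies and DMSO and 100% = antibodies without integrase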
IN-LEDGF confirm = inhibitors of HIV-1 IN-LEDGF/p75 DNA integration, confirmation, biochemical, TR-FRET. shares compounds with LEDGF integ inh. TR-FRET LEDGF/p75-dependent HIV-1 integration. inhibition, % at 3.7 µM. 36% of 2,000 active. AID 1053136, 2014; in the data active means inhibition above about 14%
Numbers without * were called inactive. A selection: hits, their analogues and other compounds. The true share with any hit is near 2.2%.

For COc1ccccc1Nc1cc2cc(Br)ccc2c(=O)[nH]1 the results were TDP2 inh 63*, TCR-CD3 inh 2, ABHD4 inh 11, LEDGF integ inh 21*, HTRA1 inh 0, SIAE inh 7, TDP2 inh conf 57*, IN multimer act 6, TRFRET interf -23 and IN-LEDGF confirm 73*.
Screening O=C(/C=C/c1ccco1)Nc1ccc2c(c1)OCO2 returned TDP2 inh 2, TCR-CD3 inh -6, ABHD4 inh -5, LEDGF integ inh 0, HTRA1 inh -4 and SIAE inh -1.
Screening COC(=O)CC1C(=O)NCCN1C(=O)c1ccc2oc(C(C)C)nc2c1 (configuration not stated) returned TDP2 inh 17, TCR-CD3 inh 7, ABHD4 inh -1, LEDGF integ inh 1, HTRA1 inh 3 and SIAE inh -5.
`Cc1ccc2c(c1C)-c1c(ccc(C)c1C)C(=O)C2=O` gave TDP2 inh 79*, TCR-CD3 inh 8, ABHD4 inh 8, LEDGF integ inh 14*, HTRA1 inh 5, SIAE inh -1, TDP2 inh conf 67*, IN multimer act 4, TRFRET interf -13 and IN-LEDGF confirm 69*.
Screening O=C1C=C(N2CCCCC2)c2ccccc2C1=O returned TDP2 inh 70*, TCR-CD3 inh 1, ABHD4 inh 17, LEDGF integ inh 29*, SIAE inh 9, TDP2 inh conf 85*, IN multimer act 6, TRFRET interf -22 and IN-LEDGF confirm 67*.
Screening COc1ccc(C(O)c2nccc3cc(OC)c(OC)cc23)cc1OC (configuration not stated) returned TDP2 inh 34*, TCR-CD3 inh -5, ABHD4 inh -3, LEDGF integ inh 29*, HTRA1 inh -5, SIAE inh -9, TDP2 inh conf 16, IN multimer act 0, TRFRET interf -1 and IN-LEDGF confirm 3.
Screening Cc1[nH]n(-c2ccccc2)c(=O)c1C(c1cccc([N+](=O)[O-])c1O)c1c(C)[nH]n(-c2ccccc2)c1=O returned TDP2 inh 84*, TCR-CD3 inh 3, ABHD4 inh 12, LEDGF integ inh 26*, HTRA1 inh 1, SIAE inh 1, TDP2 inh conf 3, IN multimer act 8, TRFRET interf -41 and IN-LEDGF confirm 1.
For COc1cc(/C=N/Nc2nncn2N)ccc1OCc1c(C)no[n+]1[O-] the results were TDP2 inh 68*, TCR-CD3 inh -3, ABHD4 inh 0, LEDGF integ inh 59*, HTRA1 inh 0, SIAE inh 3, TDP2 inh conf 6, IN multimer act 1, TRFRET interf -3 and IN-LEDGF confirm -3.
For CC(C)C[C@@H]1NC(=O)[C@@H]2CSCCS(=O)(=O)N2C1=O the results were TDP2 inh 4, TCR-CD3 inh 0, ABHD4 inh -2, LEDGF integ inh 1 and SIAE inh 4.
`Cc1nc2ccc(C(=O)OCc3nnc(-c4ccccc4)o3)cc2nc1C` gave TDP2 inh 25*, TCR-CD3 inh 1, ABHD4 inh -6, LEDGF integ inh 0, HTRA1 inh 4, SIAE inh 3 and TDP2 inh conf 9.
`O=c1[nH]c2c(s1)C(c1ccco1)C1C3CCC(C3)C1S2` (configuration not stated) gave TDP2 inh 34*, TCR-CD3 inh -5, ABHD4 inh 15, LEDGF integ inh 7, HTRA1 inh -10, SIAE inh 10 and TDP2 inh conf 7.
`CN(C)Cc1cc(C(C)(C)C)cc(C(C)(C)C)c1O` gave TDP2 inh -4, TCR-CD3 inh 5, ABHD4 inh 5, LEDGF integ inh 3, HTRA1 inh 0 and SIAE inh -4.
`CCN(CC)CCCNc1ccc2ncn3c4ccc(O)cc4c(=O)c1c23` gave TDP2 inh 87*, TCR-CD3 inh 1, ABHD4 inh 13, LEDGF integ inh 36*, HTRA1 inh 10, SIAE inh 2, TDP2 inh conf 28*, IN multimer act 20*, TRFRET interf -71 and IN-LEDGF confirm 14*.
Screening CC[N+]1(C)[C@@H]2CC[C@H]1CC(OC(=O)[C@H]1CCC(C(=O)OC3C[C@H]4CC[C@@H](C3)[N+]4(C)CC)(c3ccccc3)c3ccccc31)C2 (some centres not stated) returned TDP2 inh -11, TCR-CD3 inh -8, ABHD4 inh -9, LEDGF integ inh 0, HTRA1 inh 4 and SIAE inh -5.
Screening CCOc1ccc2nc(NC(=S)N(C)C)sc2c1 returned TDP2 inh 26*, TCR-CD3 inh 5, ABHD4 inh 1, LEDGF integ inh 14*, HTRA1 inh -3, SIAE inh 4, TDP2 inh conf 17, IN multimer act 2, TRFRET interf -9 and IN-LEDGF confirm 9.
`COC(=O)c1ccc2nc(-c3ccc(OC)c(OC)c3)c(Cc3cccc(F)c3)n2c1` gave TDP2 inh 8, TCR-CD3 inh -4, ABHD4 inh -2, LEDGF integ inh -1 and SIAE inh -5.
Screening COc1cc(C2C(C#N)=C(N)Oc3c2c(-c2ccccc2)nn3-c2ccccc2)cc(OC)c1OC (configuration not stated) returned TDP2 inh 80*, TCR-CD3 inh 4, ABHD4 inh 20, LEDGF integ inh 19*, HTRA1 inh 7, SIAE inh 23*, TDP2 inh conf 10, IN multimer act 0, TRFRET interf -1 and IN-LEDGF confirm 5.
